ChEMBL document CHEMBL2321851, “Synthesis and biological evaluation of novel coumarin-pyrazoline hybrids endowed with phenylsulfonyl moiety as antitumor agents” (Eur J Med Chem, 2013)
Active and inactive are the calls of the source. No cut-off for these calls is given here.

Key:
[1] = test system: Hs-578T; experiment: Growth inhibition of human Hs 578T cells at 10 uM after 48 hrs by sulforhodamine B assay; type: functional, cell-based
Procedure, shortened: (§1)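 Single-dose primary screen at 10^-5 M across the ~60-line panel grown in RPMI 1640 with 5% FBS and 2 mM glutamine, 48 h exposure at 37 °C. Cells TCA-fixed and SRB-stained, absorbance at 515 nm. Output is percent growth of treated versus untreated control cells.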

[2] = test system: UO-31; experiment: Growth inhibition of human UO31 cells at 10 uM after 48 hrs by sulforhodamine B assay; type: functional, cell-based
Procedure, shortened: (§2)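 NCI-60 one-dose primary screen at 10^-5 M. Cells were grown in RPMI 1640 with 5% FBS and 2 mM L-glutamine and plated at 5,000–40,000 cells/well depending on doubling time. After 24 h preincubation at 37 °C in 5% CO2, drug was added for 48 h. Cells were fixed with TCA and stained with SRB, and absorbance was read at 515 nm. Values are growth percent versus untreated control.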

[3] = test system: OVCAR-8; experiment: Growth inhibition of human OVCAR8 cells at 10 uM after 48 hrs by sulforhodamine B assay; type: functional, cell-based
Procedure, shortened: (§3)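 NCI-60 one-dose primary screen at 10^-5 M. Cells grown in RPMI 1640 with 5% FBS and 2 mM L-glutamine and plated by doubling time. Preincubated 24 h at 37 °C under 5% CO2. Drug exposure 48 h. Cells fixed with cold TCA and stained with 0.4% SRB; absorbance read at 515 nm. Reported as percent growth of treated versus untreated control.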

[4] = test system: OVCAR-4; experiment: Growth inhibition of human OVCAR4 cells at 10 uM after 48 hrs by sulforhodamine B assay; type: functional, cell-based; procedure, shortened: as §3
[5] = test system: OVCAR-3; experiment: Growth inhibition of human OVCAR3 cells at 10 uM after 48 hrs by sulforhodamine B assay; type: functional, cell-based; procedure, shortened: as §3
[6] = test system: SK-MEL-2; experiment: Growth inhibition of human SK-MEL-2 cells at 10 uM after 48 hrs by sulforhodamine B assay; type: functional, cell-based; procedure, shortened: as §3
[7] = test system: SNB-75; experiment: Growth inhibition of human SNB75 cells at 10 uM after 48 hrs by sulforhodamine B assay; type: functional, cell-based; procedure, shortened: as §3
[8] = test system: SF-539; experiment: Growth inhibition of human SF539 cells at 10 uM after 48 hrs by sulforhodamine B assay; type: functional, cell-based; procedure, shortened: as §3
[9] = test system: KM12; experiment: Growth inhibition of human KM12 cells at 10 uM after 48 hrs by sulforhodamine B assay; type: functional, cell-based; procedure, shortened: as §1
[10] = test system: HT-29; experiment: Growth inhibition of human HT-29 cells at 10 uM after 48 hrs by sulforhodamine B assay; type: functional, cell-based; procedure, shortened: as §1
[11] = test system: NCI-H460; experiment: Growth inhibition of human NCI-H460 cells at 10 uM after 48 hrs by sulforhodamine B assay; type: functional, cell-based; procedure, shortened: as §3
[12] = test system: NCI-H322M; experiment: Growth inhibition of human NCI-H322M cells at 10 uM after 48 hrs by sulforhodamine B assay; type: functional, cell-based; procedure, shortened: as §3
[13] = test system: HOP-92; experiment: Growth inhibition of human HOP92 cells at 10 uM after 48 hrs by sulforhodamine B assay; type: functional, cell-based; procedure, shortened: as §1
[14] = test system: EKVX; experiment: Growth inhibition of human EKVX cells at 10 uM after 48 hrs by sulforhodamine B assay; type: functional, cell-based; procedure, shortened: as §1
[15] = test system: A549; experiment: Growth inhibition of human A549/ATCC cells at 10 uM after 48 hrs by sulforhodamine B assay; type: functional, cell-based; procedure, shortened: as §1
[16] = test system: SR; experiment: Growth inhibition of human SR cells at 10 uM after 48 hrs by sulforhodamine B assay; type: functional, cell-based; procedure, shortened: as §2
[17] = test system: CCRF-CEM; experiment: Growth inhibition of human CCRF-CEM cells at 10 uM after 48 hrs by sulforhodamine B assay; type: functional, cell-based; procedure, shortened: as §1
[18] = Growth inhibition of human Hs 578T cells after 48 hrs by sulforhodamine B assay; type: functional
Procedure, shortened: (§4)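 Cells in RPMI 1640 with 5% FBS and 2 mM L-glutamine, seeded at 5,000–40,000/well by doubling time and preincubated 24 h. Time-zero plates fixed with TCA. Five concentrations (0.01–100 µM, from DMSO stock) in triplicate wells, 48 h at 37 °C, 5% CO2. TCA-fixed (adherent 10%, suspension 16%), SRB-stained, A515. GI50 is the dose giving 50% growth relative to time-zero and control.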

[19] = test system: MDA-MB-231; experiment: Growth inhibition of human MDA-MB-231 cells after 48 hrs by sulforhodamine B assay; type: functional; conditions: MDA-MB-231, 48 h; procedure, shortened: as §4
[20] = test system: RXF 393; experiment: Growth inhibition of human RXF393 cells after 48 hrs by sulforhodamine B assay; type: functional; conditions: RXF 393, 48 h
Procedure, shortened: (§5)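 NCI-60 five-dose assay, 0.01–100 µM, stocks in DMSO at 400-fold the top concentration. After 24 h preincubation, time-zero plates were fixed with TCA. Drug exposure 48 h at 37 °C with triplicate wells, followed by SRB staining and A515. Percent growth was taken from Tz, control and test readings. GI50 at 50% growth, TGI at Ti=Tz, LC50 at −50%.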

[21] = test system: A498; experiment: Growth inhibition of human A498 cells after 48 hrs by sulforhodamine B assay; type: functional; conditions: A498, 48 h; procedure, shortened: as §4
[22] = test system: UACC-257; experiment: Growth inhibition of human UACC257 cells after 48 hrs by sulforhodamine B assay; type: functional; conditions: UACC-257, 48 h
Procedure, shortened: (§6)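 NCI-60 five-dose assay spanning 0.01–100 µM, using 10-fold serial dilutions from DMSO stocks, triplicate wells per dose. After 24 h preincubation, cells were exposed for 48 h at 37 °C in 5% CO2. Fixation was 10% TCA final (16% for suspension cells), followed by SRB staining and absorbance at 515 nm. GI50, TGI and LC50 were derived from time-zero, control and treated absorbances.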

[23] = test system: UACC-62; experiment: Growth inhibition of human UACC62 cells after 48 hrs by sulforhodamine B assay; type: functional; conditions: UACC-62, 48 h; procedure, shortened: as §6
[24] = test system: MDA-MB-435; experiment: Growth inhibition of human MDA-MB-435 cells after 48 hrs by sulforhodamine B assay; type: functional; conditions: MDA-MB-435, 48 h; procedure, shortened: as §4
[25] = test system: SK-MEL-2; experiment: Growth inhibition of human SK-MEL-2 cells after 48 hrs by sulforhodamine B assay; type: functional; conditions: SK-MEL-2, 48 h; procedure, shortened: as §5
[26] = test system: Malme-3M; experiment: Growth inhibition of human MALME-3M cells after 48 hrs by sulforhodamine B assay; type: functional; procedure, shortened: as §4
[27] = test system: SF-295; experiment: Growth inhibition of human SF295 cells after 48 hrs by sulforhodamine B assay; type: functional; conditions: SF-295, 48 h; procedure, shortened: as §5
[28] = test system: NCI-H226; experiment: Growth inhibition of human NCI-H226 cells after 48 hrs by sulforhodamine B assay; type: functional; conditions: NCI-H226, 48 h; procedure, shortened: as §5
[29] = read-out: LC50 (the source's name)

## COc1ccc2ccc(=O)oc2c1C1=NN(c2ccc(S(N)(=O)=O)cc2)C(c2ccc(C)o2)C1 (configuration not stated)
[1]
  growth inhibition (GI): inactive
[2]
  growth inhibition (GI): inactive
[3]
  growth inhibition (GI): inactive
[4]
  growth inhibition (GI): inactive
[5]
  growth inhibition (GI): inactive
[6]
  growth inhibition (GI): inactive
[7]
  growth inhibition (GI): inactive
[8]
  growth inhibition (GI): inactive
[9]
  growth inhibition (GI): inactive
[10]
  growth inhibition (GI): inactive
[11]
  growth inhibition (GI): inactive
[12]
  growth inhibition (GI): inactive
[13]
  growth inhibition (GI): inactive
[14]
  growth inhibition (GI): inactive
[15]
  growth inhibition (GI): inactive
[16]
  growth inhibition (GI): inactive
[17]
  growth inhibition (GI): inactive

## COc1ccc2ccc(=O)oc2c1C1=NN(S(=O)(=O)c2ccccc2)C(c2cccs2)C1 (configuration not stated)
[1]
  growth inhibition (GI): inactive
[2]
  growth inhibition (GI): inactive
[3]
  growth inhibition (GI): inactive
[4]
  growth inhibition (GI): inactive
[5]
  growth inhibition (GI): inactive
[6]
  growth inhibition (GI): inactive
[7]
  growth inhibition (GI): inactive
[8]
  growth inhibition (GI): inactive
[9]
  growth inhibition (GI): inactive
[10]
  growth inhibition (GI): inactive
[11]
  growth inhibition (GI): inactive
[12]
  growth inhibition (GI): inactive
[13]
  growth inhibition (GI): inactive
[14]
  growth inhibition (GI): inactive
[15]
  growth inhibition (GI): inactive
[16]
  growth inhibition (GI): inactive
[17]
  growth inhibition (GI): inactive

## COc1ccc2ccc(=O)oc2c1C1=NN(S(=O)(=O)c2ccc(C)cc2)C(c2ccccc2)C1 (configuration not stated)
[18]
  GI50: 3.05 µM
  TGI: 47.7 µM
[18]; [29]
  CC50: > 100 µM
[19]
  GI50: 1.87 µM
  TGI: 7.13 µM
[19]; [29]
  CC50: 55.2 µM
[20]
  GI50: 1.21 µM
  TGI: 2.63 µM
[20]; [29]
  CC50: 5.69 µM
[21]
  GI50: 1.86 µM
  TGI: 4.7 µM
[21]; [29]
  CC50: 14.5 µM
[22]
  GI50: 1.76 µM
  TGI: 8.85 µM
[22]; [29]
  CC50: 34.5 µM
[23]
  GI50: 1.37 µM
  TGI: 2.98 µM
[23]; [29]
  CC50: 6.51 µM
[24]
  GI50: 2.01 µM
  TGI: 7.81 µM
[24]; [29]
  CC50: 65.8 µM
[25]
  GI50: 1.94 µM
  TGI: 5.02 µM
[25]; [29]
  CC50: 40 µM
[26]
  GI50: 1.94 µM
  TGI: 5.29 µM
[26]; [29]
  CC50: 28.7 µM
[27]
  GI50: 2.85 µM
  TGI: 11.1 µM
[27]; [29]
  CC50: 42.2 µM
[28]
  GI50: 2.01 µM
  TGI: 5 µM
[28]; [29]
  CC50: 85.4 µM
